Experimental data of several laboratories.
Each line is one published result; the experiments were not run side by side.
Target: 5-hydroxytryptamine receptor 7 (HTR7, Homo sapiens, UniProt P34969)
Technique: radioligand

SMILES	test	conditions	Ki [nM]
O=C1c2ccccc2CCN1CCCCN1CCN(c2cccc(Cl)c2Cl)CC1	ligand displacement		21
O=C(CCCN1CCCN(c2ccc(Cl)cc2)CC1)c1ccc(F)cc1	ligand displacement		78
CN1CCN(CCCN2c3ccccc3Sc3ccc(C(F)(F)F)cc32)CC1	ligand displacement	cell membranes	497
CC1(CCN2CCc3ccccc3C2)Cc2cc(Cl)ccc2C1=O (racemic)	ligand displacement		2.1
CCc1nc2cc(OCCCCN3CCC(c4cccc(Cl)c4Cl)CC3)ccc2s1	cell-free assay		160
Cc1nc2sccn2c(=O)c1CCN1CCC(=C(c2ccc(F)cc2)c2ccc(F)cc2)CC1	ligand displacement	cell membranes	468
CCCCN1CCC(COC(=O)c2ccc(N)c(OCF)c2)CC1	cell-free assay		> 10000
CNc1nc2cc(OCCCCN3CCC(c4cccc(Cl)c4Cl)CC3)ccc2s1	cell-free assay		95
